≈ marks a conversion by molar mass, not a printed value. Values belong to the compound of their own block, whether it stands above or below them.
Experiments:
[1] = tested on: Trypanosoma brucei brucei; assay: Antimicrobial activity against bloodstream form of Trypanosoma brucei brucei 427 at 10 uM after 48 hrs by alamar blue assay; type: functional; conditions: Trypanosoma brucei, 427, 48 h
[2] = tested on: Trypanosoma brucei brucei; assay: Antimicrobial activity against bloodstream form of Trypanosoma brucei brucei 427 after 48 hrs by alamar blue assay; type: functional, organism-based; conditions: Trypanosoma brucei, 427, 48 h
[3] = Selectivity index, ratio of IC50 for HEK293 cells to IC50 for Trypanosoma brucei brucei 427; type: toxicity, cell-based; conditions: human, read-out: Ratio IC50
[4] = Plasma protein binding in human […] by chromatographic method; type: ADME, cell-free; conditions: read-out: PPB (converted)
Procedure, shortened: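 Human plasma protein binding was estimated by a chromatographic method.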

[5] = Partition coefficient, log D of the compound at pH 7.4 by HPLC method; type: physicochemical; conditions: octanol/water
Procedure, shortened: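 Distribution coefficient at pH 7.4 was measured chromatographically.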

[6] = Kinetic solubility of the compound at 10 mg/ml at pH 6.5 by nephelometry; type: physicochemical; conditions: buffer, read-out: Kinetic_solubility
Procedure, shortened: (§1)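 Kinetic solubility was read by nephelometry at pH 2 and pH 6.5 and reported as μg/mL ranges.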

[7] = Kinetic solubility of the compound at 10 mg/ml at pH 2 by nephelometry; type: physicochemical; conditions: buffer, read-out: Kinetic_solubility; procedure, shortened: as §1
[8] = tested on: Trypanosoma brucei rhodesiense; assay: Antimicrobial activity against bloodstream form of Trypanosoma brucei rhodesiense STIB 900 after 70 hrs by alamar blue assay; type: functional, organism-based; conditions: STIB 900, 70 h
Procedure, shortened: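 Trypanosoma brucei rhodesiense STIB 900 bloodstream-form trypomastigotes, with melarsoprol as reference drug.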

Trypanosoma cruzi = assay: Antimicrobial activity against amastigote form of Trypanosoma cruzi Tulahuen C2C4 infected in rat L6 cells after 96 hrs by microscopic analysis; conditions: Tulahuen C2C4, L6, 96 h
L6 = assay: Cytotoxicity against rat L6 cells after 70 hrs by alamar blue assay; type: cell-based; conditions: L6, 70 h
Procedure, shortened: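 Cytotoxicity on the rat skeletal myoblast L-6 strain, with podophyllotoxin as reference drug.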

Leishmania donovani = assay: Antimicrobial activity against amastigote form of Leishmania donovani MHOM/ET/67/L82 after 70 hrs by alamar blue assay; type: functional, organism-based; conditions: MHOM/ET/67/L82, 70 h
Procedure, shortened: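 Leishmania donovani MHOM-ET-67/L82 axenic amastigotes, with miltefosine as reference drug.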

Plasmodium falciparum = assay: Antimicrobial activity against erythrocytic stage of Plasmodium falciparum NF54 infected in human washed RBC assessed as [3H]-hypoxanthine incorporation incubated for 48 hrs prior to [3H]-hypoxanthine addition measured after 24 hrs by liquid scintillation counting analysis; type: functional, organism-based
Liver microsome = assay: Intrinsic clearance in human liver microsomes at 1 uM after 60 mins by LC-MS analysis; type: ADME; conditions: 1 h
Procedure, shortened: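 In vitro intrinsic clearance was measured in human liver microsomes and expressed per mg protein. A hepatic extraction ratio (E_H) was predicted from the in vitro data.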

Compound: Cc1ccccc1C(=O)Nc1cccc(C#CCC(C)C)n1
inhibition at 10 µM [1]: < 10%

Compound: Cc1ccc(NC(=O)c2ccccc2C)nc1
inhibition at 10 µM [1]: < 10%

IC50 [2]: 3.5 µM
Compound: Cc1cccc(C(=O)Nc2ccccn2)c1C
selectivity ratio [3]: 24

IC50 [2]: 5.7 µM
Compound: Cc1c(Br)cccc1C(=O)Nc1ccccn1
selectivity ratio [3]: 15

Compound: CCC/C=C/c1ccc(C(=O)Nc2ccccn2)c(C)c1
inhibition at 10 µM [1]: 24%

Compound: COc1cccc(C(=O)Nc2ccccn2)c1C
inhibition at 10 µM [1]: 10%

Compound: Cc1ccccc1C(=O)Nc1ncccc1F
inhibition at 10 µM [1]: < 10%

IC50 [2]: 0.53 µM
Compound: Cc1c(C(=O)Nc2cc(Cl)ccn2)ccc(F)c1F
selectivity ratio [3]: 160

Compound: Cc1ccccc1C(=O)Nc1ccsc1
inhibition at 10 µM [1]: < 10%

IC50 [2]: 1.1 µM
Compound: Cc1cc(Cl)ccc1C(=O)Nc1ccccn1
selectivity ratio [3]: 76

Compound: Cc1ccccc1C(=O)Nc1cccc(Cl)n1
inhibition at 10 µM [1]: < 10%

Compound: Cc1ccccc1C(=O)Nc1ccc(C#CCC(C)C)cn1
inhibition at 10 µM [1]: 12%

Compound: CCCCCN(C(=O)c1ccccc1C)c1ccccn1
inhibition at 10 µM [1]: 17%

IC50 [2]: 0.63 µM
Compound: Cc1c(Cl)cccc1C(=O)Nc1ccccn1
selectivity ratio [3]: 132

Compound: Cc1ccccc1C(=O)Nc1cccnn1
inhibition at 10 µM [1]: < 10%

Compound: Cc1ccc(F)cc1C(=O)Nc1ccccn1
inhibition at 10 µM [1]: < 10%

Compound: Cc1ccccc1C(=O)Nc1nncs1
inhibition at 10 µM [1]: < 10%

Compound: Cc1ccccc1NC(=O)c1ccccn1
inhibition at 10 µM [1]: < 10%

Compound: O=C(Nc1ccccn1)c1ccccc1C(F)(F)F
inhibition at 10 µM [1]: < 10%

Compound: Cc1ccncc1C(=O)Nc1ccccn1
inhibition at 10 µM [1]: < 10%

Compound: COc1ccc(C(=O)Nc2ccccn2)c(C)c1
inhibition at 10 µM [1]: < 10%

fraction unbound [4]: 0.024
logD [5]: 3.9
solubility kinetic [6]: 6.3 µg/mL (≈ 29.5 µM)
solubility kinetic [7]: 6.3 µg/mL (≈ 29.5 µM)
Compound: Cc1ccccc1C(=O)Nc1ncccn1
inhibition at 10 µM [1]: < 10%

Compound: Cc1ccccc1C(=O)Nc1ccc(Cl)cn1
inhibition at 10 µM [1]: < 10%

Compound: Cc1ccccc1C(=O)Nc1ccncn1
inhibition at 10 µM [1]: < 10%

Compound: COc1ccc(C)c(C(=O)Nc2ccccn2)c1
inhibition at 10 µM [1]: < 10%

Compound: Cc1ccc(C)c(C(=O)Nc2ccccn2)c1
inhibition at 10 µM [1]: 22%

IC50 [8]: 0.24 µM
IC50 (Trypanosoma cruzi): 187 µM
IC50 [2]: 0.98 µM
IC50 (Plasmodium falciparum): 93 µM
Compound: Cc1ccc(C(=O)Nc2ccccn2)c(C)c1
IC50 (L6): 283 µM
IC50 (Leishmania donovani): > 133 µM
selectivity ratio [3]: 85

Compound: Cc1cccc(C)c1C(=O)Nc1ccccn1
inhibition at 10 µM [1]: < 10%

IC50 [2]: 0.51 µM
Compound: Cc1ccccc1C(=O)Nc1cc(F)ccn1
selectivity ratio [3]: 168

Compound: Cc1ccccc1C(=O)Nc1cccc(-c2ccccc2)n1
inhibition at 10 µM [1]: 33%

Compound: COc1cccc(NC(=O)c2ccccc2C)n1
inhibition at 10 µM [1]: < 10%

fraction unbound [4]: 0.33
CLint (Liver microsome): 191 µL/min/mg
logD [5]: 3
solubility kinetic [6]: > 100 µg/mL
solubility kinetic [7]: > 100 µg/mL
Compound: Cc1ccccc1C(=O)Nc1cccc(F)n1
inhibition at 10 µM [1]: < 10%

Compound: Cc1ccc(Br)cc1C(=O)Nc1ccccn1
inhibition at 10 µM [1]: < 10%

IC50 [2]: 7.33 µM
Compound: O=C(Nc1ccccn1)c1cccc(F)c1
selectivity ratio [3]: 11

Compound: Cc1ccccc1C(=O)Nc1ccc(-c2ccccc2)cn1
inhibition at 10 µM [1]: 11%

Compound: Cc1cccnc1C(=O)Nc1ccccn1
inhibition at 10 µM [1]: 12%

fraction unbound [4]: 0.359
CLint (Liver microsome): 82 µL/min/mg
logD [5]: 2.8
solubility kinetic [6]: 25 µg/mL (≈ 105 µM)
IC50 [2]: 2.3 µM
solubility kinetic [7]: 50 µg/mL (≈ 211 µM)
Compound: Cc1ccccc1C(=O)Nc1cc(C#N)ccn1

Compound: Cc1ccccc1C(=O)Nc1ncco1
inhibition at 10 µM [1]: < 10%

Compound: Cc1cccc(F)c1C(=O)Nc1ccccn1
inhibition at 10 µM [1]: 45%

Compound: Cc1ccccc1C(=O)Nc1cccc(C#N)n1
inhibition at 10 µM [1]: 11%

Compound: Cc1ccccc1C(=O)Nc1cc[nH]n1
inhibition at 10 µM [1]: < 10%

Compound: Cc1ccccc1C(=O)Nc1cccc(C#Cc2ccccc2)n1
inhibition at 10 µM [1]: < 10%

Compound: Cc1cc(-c2ccccc2)ccc1C(=O)Nc1ccccn1
inhibition at 10 µM [1]: < 10%

IC50 [2]: 6 µM
Compound: CCC/C=C/c1cccc(NC(=O)c2ccccc2C)n1
selectivity ratio [3]: > 3

— ChEMBL document CHEMBL3352586, “Pyridyl benzamides as a novel class of potent inhibitors for the kinetoplastid Trypanosoma brucei” (J Med Chem, 2014)
